# Screens (PubChem BioAssay)
# Apaf-1 inh: human Apaf-1 inhibition. reconstituted apoptosome caspase-3 activity, DEVD-Rh110 fluorescence. inhibition, % at 20 µM. O14727. 330,000 compounds, 0.71% hits; active means inhibition of at least 40% at 20 µM;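 further: plate controls were DMSO wells for no effect and DEVD-CHO caspase inhibitor wells for full effect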
#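 Material: reconstituted apoptosome with Apaf-1, cytochrome c, caspase-9, procaspase-3, dATP / Buffer or medium: pH 7.5 Hepes buffer with CHAPS, BSA, DTT / Also added: cytochrome c with DEVD-Rh110 / Schedule: compound with Apaf-1, dATP, procaspase-3 30 min, then 50 min reaction, room temperature / Technique: rhodamine 110 fluorescence at Ex 480/Em 540 nm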
# PAFAH1B2 FP inh: blocks human PAF acetylhydrolase 1b catalytic subunit 2 | AID 492953 | inhibition, % at 3.39 µM | 340,000 compounds, 1.2% hits | recombinant PAFAH1B2, FP-rhodamine activity probe, fluorescence polarization | P68402;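 active means inhibition above the mean of all tested compounds plus 3 SD, cut at about 24% in these data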;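 further: 0% = enzyme with DMSO and 100% = wells lacking PAFAH1B2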
# TDP2 absorb: TDP2 (human) inhibition, absorbance primary screen | O95551 | recombinant TDP2, T5PNP hydrolysis, p-nitrophenol absorbance 415 nm | inhibition, % at 12.8 µM | 370,000 compounds, 0.34% hits;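 active means inhibition above the mean of all tested compounds plus 3 SD, set per campaign, cut at about 25% in these data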;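 further: 0% = DMSO with enzyme and 100% = buffer with substrate but no TDP2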
# Target sequence (O95551 whole entry, looked up): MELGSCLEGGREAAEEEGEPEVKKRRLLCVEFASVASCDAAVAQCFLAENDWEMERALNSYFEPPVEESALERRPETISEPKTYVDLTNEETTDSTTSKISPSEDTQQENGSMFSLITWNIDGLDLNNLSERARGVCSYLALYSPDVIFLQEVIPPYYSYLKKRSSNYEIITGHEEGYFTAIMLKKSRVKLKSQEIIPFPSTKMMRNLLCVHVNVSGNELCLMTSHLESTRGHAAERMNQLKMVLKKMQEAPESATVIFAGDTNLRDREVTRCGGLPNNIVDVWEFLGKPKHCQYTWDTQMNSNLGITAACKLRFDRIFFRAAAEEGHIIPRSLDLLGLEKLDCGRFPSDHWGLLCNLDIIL
#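 Assay system: Recombinant human TDP2 | Quantity: 120 nM TDP2 per well | Incubation: 2 h at 37 °C | Signal: Epi absorbance | Evaluation: Percent inhibition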
# PAFAH2 FP inh: inhibitors of human PAFAH2. Q99487. recombinant PAFAH2, FP-rhodamine activity probe, fluorescence polarization. inhibition, % at 3.39 µM. 340,000 compounds, 0.99% hits. AID 492956;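 active means inhibition above the mean over all tested compounds plus 3 SD, cut at about 30% in these data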;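 further: inhibitors block probe labeling of enzyme so polarization drops; 0% = enzyme with DMSO and 100% = wells lacking PAFAH2 protein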
# PAFAH1B3 inh: blocks human PAF acetylhydrolase 1B catalytic subunit 3; Q15102; recombinant PAFAH1B3, FP-rhodamine probe, fluorescence polarization; inhibition, % at 3.39 µM; 340,000 compounds, 0.28% hits;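 active means inhibition above the screen-wide average of all tested compounds plus 3 SD, cut at about 25% in these data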;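 further: 0% = enzyme with DMSO only and 100% = wells lacking PAFAH1B3 protein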
# Target sequence (Q15102 whole entry, looked up): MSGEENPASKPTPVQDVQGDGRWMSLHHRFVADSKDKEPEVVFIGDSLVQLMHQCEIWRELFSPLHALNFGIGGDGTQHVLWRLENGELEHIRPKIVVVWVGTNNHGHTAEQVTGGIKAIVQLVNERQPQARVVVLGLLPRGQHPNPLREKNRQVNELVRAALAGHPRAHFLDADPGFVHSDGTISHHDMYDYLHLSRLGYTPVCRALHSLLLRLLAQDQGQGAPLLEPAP
# Apaf-1 inh conf2: confirmation of Apaf-1 inhibitors; reconstituted apoptosome, caspase-3 DEVD-Rh110 fluorescence; 1,800 compounds, 25% hits; inhibition, % at 20 µM; AID 504614; shares compounds with Apaf-1 inh;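 active means mean inhibition of at least 40% at 20 µM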;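 further: plate controls were DMSO wells for no effect and DEVD-CHO caspase inhibitor control wells for full effect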
# Rh110 quench: Rh110 signal interference in Apaf-1 inhibitor counter-screen; shares compounds with Apaf-1 inh; Rh110 fluorescence interference, quenched caspase reaction; activation (fluorescence interference), % at 20 µM; 1,800 tested, under 10 active; AID 504615;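 active means signal rise of 40% or more at 20 µM, treated as a fluorescence artifact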
# Fluor interf inh: Apaf-1 inhibitor counter-screen fluorescence artifact | shares compounds with Apaf-1 inh | fluorescence interference counterscreen, Apaf-1 assay format | IC50, µM | 460 tested, under 10 active; call rule not given here
# The depositor's hits bear a star; / = no result given. Shown are actives, neighbours in structure and some others; about 2.3% of the full set was active somewhere.
SMILES,Apaf-1 inh,PAFAH1B2 FP inh,TDP2 absorb,PAFAH2 FP inh,PAFAH1B3 inh,Apaf-1 inh conf2,Rh110 quench,others
O=C(N/N=C/c1cc(Cl)cc([N+](=O)[O-])c1O)C1CC1,-10,3,-5,11,7,/,/,
CC(C)NC[C@@H](O)c1ccc(O)c(O)c1,43*,0,7,15,14,14,5,
Cc1cc2cc(CNC(=O)NC3CCCCC3)ccc2n1C,51*,-7,7,6,3,16,11,
CCOC(=O)C1=C(c2ccccc2)NC(N)=NC1c1ccc(OCc2ccc(C(=O)OC)cc2)cc1 (stereo not drawn),61*,-3,-13,-9,1,62*,-8,Fluor interf inh=>100
CCCCc1c(-c2ccccc2OC)ncn1Cc1ccccc1C,/,/,2,/,/,/,/,
CC(C)C[C@@H]1CN=C(N)N1C[C@@H]1CCCN1C[C@@H](C(C)C)N1C[C@@H](Cc2ccccc2)N(CCCC2CCCC2)C1=N,55*,-3,-9,3,5,13,-1,
O=C(/C=C/c1ccc(O)cc1)c1ccccc1,3,9,10,-3,0,/,/,
CCCCNC(=O)NCCCN1CCN(c2ccc(F)cc2)CC1,/,/,-2,/,/,/,/,
Cc1ccccc1C(=O)NC1CCCCN(Cc2cccc(F)c2)C1=O (stereo not drawn),/,/,3,/,/,/,/,
O=[N+]([O-])c1ccc(O)c(C=Nc2cccc3ccccc23)c1,88*,9,-9,7,11,14,-4,
O=S1(=O)c2ccc(N3CCN(Cc4ccccc4F)CC3)cc2Oc2ccccc2CN1Cc1cn(Cc2cccc(C(F)(F)F)c2)nn1,/,/,3,/,/,/,/,
COC(=O)c1ccccc1-c1ccc(/C=C2\C(=O)N(c3ccccc3)N=C2c2ccccc2)o1,62*,6,1,14,6,13,9,
CCN1CCN(c2ccc(S(=O)(=O)N3CCOCC3)cc2NC(=O)c2ccccc2SC)CC1,-4,5,0,5,4,/,/,
CC1=NN(c2ccccc2)C(=O)/C1=C\N(O)c1ccccc1,71*,0,14,4,12,30,2,
CCOC(=O)C1=C(CN2CCN(c3ccc(F)cc3)CC2)NC(=O)NC1c1cccs1 (stereo not drawn),41*,9,-14,3,4,23,14,
Cn1c(CN2CCCC2)nc2cc(NC(=O)COc3ccccc3)ccc21,53*,1,8,-8,-2,20,3,
C#CCOCCOCCOCCNc1nc(N2CCN(C(=O)CCCCCCCCCCNC(=O)[C@@H](CCC(=O)O)n3cc(CCCCCN)nn3)CC2)nc(N2CCN(C(=O)CCCCCCCCCCNC(=O)[C@@H](CCC(=O)O)n3cc(CCCCCN)nn3)CC2)n1,36,-1,-1,2,8,/,/,
N#Cc1c(N(CCO)CCO)nc(N)c2c(N)nc3c(c12)CC(=O)N3Cc1cccs1,73*,8,/,12,12,42*,12,Fluor interf inh=>100
CCCCC[n+]1ccn(C2=C([O-])c3ccccc3C(=O)/C2=N\S(=O)(=O)c2ccc(Br)cc2)c1,61*,7,-1,4,6,43*,4,Fluor interf inh=>100
Cc1nnc(Sc2cc(NCCCO)c([N+](=O)[O-])c3nonc23)s1,/,1,-3,2,5,/,/,
O=S(=O)(c1ccc(NC(=S)N/N=C/c2ccc(O)c(O)c2)cc1)N1CCOCC1,-10,6,-4,5,12,/,/,
Nc1c(C(=O)NCCN2CCOCC2)c2nc3ccccc3nc2n1CCc1ccccc1F,43*,4,-1,11,10,18,13,
COc1ccc(-c2sc3cc4c(cc3c2-c2ccc(OCCN3CCOCC3)cc2)OCO4)cc1,14,-1,0,5,5,/,/,
CCOC(=O)C1Nc2ccccc2C2C(O)C(O)CC12 (stereo not drawn),66*,14,22,13,38*,18,-7,
CCC(C)Sc1ccc(-c2nc3ccc(C)cn3c2NC2CCCCC2)cc1 (stereo not drawn),41*,4,/,7,0,8,7,
SMILES,Apaf-1 inh,PAFAH1B2 FP inh,TDP2 absorb,PAFAH2 FP inh,PAFAH1B3 inh,Apaf-1 inh conf2,Rh110 quench,others
CC1=NN(c2ccc(C(=O)O)cc2)C(=O)/C1=C\c1ccc(OC(=O)c2cccs2)cc1,75*,4,24,5,4,13,3,
Cc1ccc(/C=C/C(=O)OCC(=O)NCCc2ccc(S(N)(=O)=O)cc2)o1,-6,-3,5,-4,1,/,/,
CC[C@@H](C)[C@@H]1CN([C@@H](C)CN2CCC[C@H]2CN2C(N)=NC[C@H]2CC(C)C)C(=N)N1CCCC1CCCC1,34,4,-2,-1,0,/,/,
COC(=O)[C@]12C[C@H](CC(=O)NCc3cccc4ccccc34)C(=O)N(Cc3ccco3)C1=C[C@H](COCc1ccccc1)O[C@@H]2C,/,/,-7,/,/,/,/,
O=C(COC(=O)c1ccc(Sc2ncn[nH]2)c([N+](=O)[O-])c1)Nc1cccc(Cl)c1F,/,/,4,/,/,/,/,
COc1ccc(-n2cc(COC(=O)NCCc3c[nH]c4ccccc34)nn2)cc1,/,/,1,/,/,/,/,
C=CC[C@]12C[C@@]3(O[C@H](c4ccc(C(F)(F)F)cc4)N=C3C[C@H](c3ccc(OC)cc3)[C@H]1C)N(Cc1ccncc1)C2=O,/,/,-1,/,/,/,/,
N#CC1=C(N)Oc2n[nH]c(-c3cccs3)c2C1c1ccsc1 (stereo not drawn),83*,10,14,10,8,26,9,
CCCCc1cc(=O)oc2cc(OCC(=O)NCCN3CCOCC3)c(Cl)cc12,61*,-3,4,5,4,11,6,
O=C1Cc2ccccc2C(=O)N1OCc1ccc(Cl)cc1,95*,25*,-1,7,8,29,10,
O=c1[nH]c(N2CCOCC2)cc2ccccc12,93*,4,14,0,8,74*,2,Fluor interf inh=>100
CCN(CC(=O)NCc1cccs1)S(=O)(=O)c1ccc([N+](=O)[O-])cc1,-9,4,-7,-3,5,/,/,
CCCC1CCC2(CC1)CCC2OC(=S)NCc1cccc(F)c1 (stereo not drawn),/,/,2,/,/,/,/,
CCCN1CCN(C(=O)C2CCN(S(=O)(=O)c3c(C)noc3/C=C/c3ccc(C)cc3)CC2)CC1,61*,2,-5,-2,4,27,1,
[O-]C(=C(C(=S)Nc1cccc2ccccc12)[n+]1cccc(CO)c1)c1ccc(Cl)s1,/,3,-1,-5,10,/,/,
c1cc(SC2CCCCC2)cc(-c2nc3cnccn3c2NC2CCCCC2)c1,41*,12,7,5,1,26,14,
CC1CCCC(NC(=O)COC(=O)COc2ccccc2Cl)C1C (stereo not drawn),5,-2,-5,4,1,/,/,
